# Results taken from ChEMBL document CHEMBL1287807, “Novel TNF-α converting enzyme (TACE) inhibitors as potential treatment for inflammatory diseases” (Bioorg Med Chem Lett, 2010).
# Assays:
# [1] = molecular target: T1, Disintegrin and metalloproteinase domain-containing protein 10 (Homo sapiens, UniProt O14672); assay: Inhibition of ADAM10
# T1 sequence (O14672 whole entry): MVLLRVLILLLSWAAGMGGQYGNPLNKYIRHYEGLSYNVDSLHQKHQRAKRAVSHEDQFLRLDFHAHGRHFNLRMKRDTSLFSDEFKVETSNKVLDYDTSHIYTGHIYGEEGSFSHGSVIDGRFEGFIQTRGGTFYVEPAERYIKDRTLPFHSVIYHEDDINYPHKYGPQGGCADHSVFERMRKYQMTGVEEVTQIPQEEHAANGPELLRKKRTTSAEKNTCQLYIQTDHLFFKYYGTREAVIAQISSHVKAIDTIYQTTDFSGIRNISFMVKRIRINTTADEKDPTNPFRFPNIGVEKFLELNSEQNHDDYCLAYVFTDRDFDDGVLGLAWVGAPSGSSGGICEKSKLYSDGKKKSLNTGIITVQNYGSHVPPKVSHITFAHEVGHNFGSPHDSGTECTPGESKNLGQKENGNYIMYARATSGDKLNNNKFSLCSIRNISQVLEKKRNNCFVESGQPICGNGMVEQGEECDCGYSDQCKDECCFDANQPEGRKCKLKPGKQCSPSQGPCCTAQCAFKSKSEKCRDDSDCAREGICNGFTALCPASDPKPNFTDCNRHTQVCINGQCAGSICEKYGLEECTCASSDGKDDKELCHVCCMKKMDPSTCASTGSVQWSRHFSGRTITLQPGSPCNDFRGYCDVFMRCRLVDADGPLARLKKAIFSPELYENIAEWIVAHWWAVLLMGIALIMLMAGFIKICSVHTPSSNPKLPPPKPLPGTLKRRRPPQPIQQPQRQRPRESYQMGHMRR
# Blood = assay: Antiinflammatory activity in human whole blood assessed as inhibition of LPS-induced TNFalpha production after 3.5 hrs by ELISA; format: functional
# In short: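 Human whole blood, diluted 1:1 in serum-free RPMI with L-glutamine, Pen-Strep and HEPES, is preincubated with compound for 1 h at 37 °C. It is then stimulated with LPS. Supernatant is harvested after 3.5 h incubation, and TNF-α concentration is measured by ELISA.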
# Matrilysin = molecular target: T2, Matrilysin (Homo sapiens, UniProt P09237); assay: Inhibition of MMP7
# T2 sequence (P09237 whole entry): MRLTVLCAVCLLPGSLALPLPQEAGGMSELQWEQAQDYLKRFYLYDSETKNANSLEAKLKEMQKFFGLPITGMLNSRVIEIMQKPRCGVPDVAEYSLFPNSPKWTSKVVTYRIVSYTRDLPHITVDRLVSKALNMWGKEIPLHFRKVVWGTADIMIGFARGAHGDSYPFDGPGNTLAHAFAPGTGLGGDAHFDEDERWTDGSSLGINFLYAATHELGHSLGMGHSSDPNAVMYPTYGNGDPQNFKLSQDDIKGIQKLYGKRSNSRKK
# [2] = molecular target: 72 kDa type IV collagenase (Homo sapiens, UniProt P08253); assay: Inhibition of MMP2
# [3] = Clearance in dog at 0.5 mg/kg, iv; format: ADME, organism-based, Canis lupus familiaris; set-up: dose 0.5 mg/kg, route intravenous; conditions: in vivo
# [4] = Tmax in dog at 5 mg/kg, po; format: ADME, organism-based, Canis lupus familiaris; set-up: dose 5 mg/kg, route oral; conditions: in vivo
# [5] = AUC in dog at 0.5 mg/kg, iv; format: ADME, organism-based, Canis lupus familiaris; set-up: dose 0.5 mg/kg, route intravenous; conditions: plasma
# Stromelysin-1 = Stromelysin-1 (Homo sapiens, UniProt P08254); assay: Inhibition of MMP3
# [6] = Tmax in monkey at 3 mg/kg, po; format: ADME, organism-based, Macaca mulatta; set-up: dose 3 mg/kg, route oral; conditions: rhesus monkey, in vivo
# [7] = Oral bioavailability in dog at 5 mg/kg; format: ADME, organism-based, Canis lupus familiaris; conditions: in vivo
# [8] = AUC in rat at 3 mg/kg, iv; format: ADME, organism-based; set-up: dose 3 mg/kg, route intravenous; conditions: plasma
# In short: (§1)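 Compound dosed as its Na+ salt, intravenously or orally, at the dose given in each line. AUC is reported in uM.h.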
# [9] = Tmax in rat at 10 mg/kg, po; format: ADME, organism-based; set-up: dose 10 mg/kg, route oral; conditions: in vivo
# [10] = molecular target: Disintegrin and metalloproteinase domain-containing protein 17 (Homo sapiens, UniProt P78536); assay: Inhibition of TACE
# [11] = Half life in dog at 0.5 mg/kg, iv; format: ADME, organism-based, Canis lupus familiaris; set-up: dose 0.5 mg/kg, route intravenous; conditions: in vivo
# [12] = Oral bioavailability in monkey at 3 mg/kg; format: ADME, organism-based, Macaca mulatta; conditions: rhesus monkey, in vivo
# Collagenase 3 = Collagenase 3 (Homo sapiens, UniProt P45452); assay: Inhibition of MMP13
# [13] = AUC in monkey at 1 mg/kg, iv; format: ADME, organism-based, Macaca mulatta; set-up: dose 1 mg/kg, route intravenous; conditions: rhesus monkey, plasma; in short: as §1
# [14] = AUC in dog at 5 mg/kg, po; format: ADME, organism-based, Canis lupus familiaris; set-up: dose 5 mg/kg, route oral; conditions: plasma
# Interstitial collagenase = molecular target: T3, Interstitial collagenase (Homo sapiens, UniProt P03956); assay: Inhibition of MMP1
# T3 sequence (P03956 whole entry): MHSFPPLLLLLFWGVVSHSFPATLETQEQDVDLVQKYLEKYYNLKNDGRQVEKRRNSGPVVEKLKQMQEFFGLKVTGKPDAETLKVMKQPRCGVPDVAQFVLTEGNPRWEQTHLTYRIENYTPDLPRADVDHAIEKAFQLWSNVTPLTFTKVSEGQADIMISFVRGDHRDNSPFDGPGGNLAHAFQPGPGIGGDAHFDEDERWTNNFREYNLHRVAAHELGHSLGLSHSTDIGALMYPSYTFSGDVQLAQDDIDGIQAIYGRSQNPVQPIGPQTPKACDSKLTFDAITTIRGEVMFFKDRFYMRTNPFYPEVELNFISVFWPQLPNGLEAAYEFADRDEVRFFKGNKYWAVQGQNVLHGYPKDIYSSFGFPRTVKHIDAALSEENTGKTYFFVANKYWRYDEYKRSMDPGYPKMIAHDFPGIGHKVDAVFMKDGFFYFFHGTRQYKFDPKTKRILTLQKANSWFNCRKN
# [15] = Oral bioavailability in rat at 10 mg/kg; format: ADME, organism-based; conditions: in vivo
# [16] = AUC in monkey at 3 mg/kg, po; format: ADME, organism-based, Macaca mulatta; set-up: dose 3 mg/kg, route oral; conditions: rhesus monkey, plasma; in short: as §1
# [17] = AUC in rat at 10 mg/kg, po; format: ADME, organism-based; set-up: dose 10 mg/kg, route oral; conditions: plasma; in short: as §1
# [18] = Clearance in rat at 3 mg/kg, iv; format: ADME, organism-based; set-up: dose 3 mg/kg, route intravenous; conditions: in vivo
# [19] = Half life in monkey at 1 mg/kg, iv; format: ADME, organism-based, Macaca mulatta; set-up: dose 1 mg/kg, route intravenous; conditions: rhesus monkey, in vivo
# [20] = molecular target: Matrix metalloproteinase-9 (Homo sapiens, UniProt P14780); assay: Inhibition of MMP9
# [21] = Half life in rat at 3 mg/kg, iv; format: ADME, organism-based; set-up: dose 3 mg/kg, route intravenous; conditions: in vivo
# [22] = Clearance in monkey at 1 mg/kg, iv; format: ADME, organism-based, Macaca mulatta; set-up: dose 1 mg/kg, route intravenous; conditions: rhesus monkey, in vivo
# Sequence of Disintegrin and metalloproteinase domain-containing protein 17 (P78536 whole entry, the tested form may be a part): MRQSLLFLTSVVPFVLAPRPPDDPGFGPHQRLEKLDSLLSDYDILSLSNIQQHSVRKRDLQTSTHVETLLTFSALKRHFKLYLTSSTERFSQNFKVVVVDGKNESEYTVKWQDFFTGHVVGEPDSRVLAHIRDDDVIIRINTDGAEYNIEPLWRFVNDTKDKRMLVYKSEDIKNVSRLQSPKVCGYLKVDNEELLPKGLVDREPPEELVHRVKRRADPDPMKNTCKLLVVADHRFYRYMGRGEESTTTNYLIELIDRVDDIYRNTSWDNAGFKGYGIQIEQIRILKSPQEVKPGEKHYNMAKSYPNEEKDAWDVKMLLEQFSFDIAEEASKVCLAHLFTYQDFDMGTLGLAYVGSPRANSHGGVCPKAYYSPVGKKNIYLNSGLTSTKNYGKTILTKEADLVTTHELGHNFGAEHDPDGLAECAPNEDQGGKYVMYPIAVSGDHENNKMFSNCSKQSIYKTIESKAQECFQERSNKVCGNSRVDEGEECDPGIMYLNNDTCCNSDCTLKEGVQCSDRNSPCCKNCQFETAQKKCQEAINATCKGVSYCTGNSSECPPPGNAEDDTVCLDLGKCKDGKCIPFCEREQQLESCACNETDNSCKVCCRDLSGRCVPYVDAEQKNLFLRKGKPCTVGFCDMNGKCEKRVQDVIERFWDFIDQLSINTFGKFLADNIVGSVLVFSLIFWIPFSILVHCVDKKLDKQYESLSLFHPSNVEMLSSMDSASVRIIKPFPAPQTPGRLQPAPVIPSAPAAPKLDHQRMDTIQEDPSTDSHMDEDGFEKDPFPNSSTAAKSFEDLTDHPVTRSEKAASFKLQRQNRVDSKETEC
# Sequence of 72 kDa type IV collagenase (P08253 whole entry): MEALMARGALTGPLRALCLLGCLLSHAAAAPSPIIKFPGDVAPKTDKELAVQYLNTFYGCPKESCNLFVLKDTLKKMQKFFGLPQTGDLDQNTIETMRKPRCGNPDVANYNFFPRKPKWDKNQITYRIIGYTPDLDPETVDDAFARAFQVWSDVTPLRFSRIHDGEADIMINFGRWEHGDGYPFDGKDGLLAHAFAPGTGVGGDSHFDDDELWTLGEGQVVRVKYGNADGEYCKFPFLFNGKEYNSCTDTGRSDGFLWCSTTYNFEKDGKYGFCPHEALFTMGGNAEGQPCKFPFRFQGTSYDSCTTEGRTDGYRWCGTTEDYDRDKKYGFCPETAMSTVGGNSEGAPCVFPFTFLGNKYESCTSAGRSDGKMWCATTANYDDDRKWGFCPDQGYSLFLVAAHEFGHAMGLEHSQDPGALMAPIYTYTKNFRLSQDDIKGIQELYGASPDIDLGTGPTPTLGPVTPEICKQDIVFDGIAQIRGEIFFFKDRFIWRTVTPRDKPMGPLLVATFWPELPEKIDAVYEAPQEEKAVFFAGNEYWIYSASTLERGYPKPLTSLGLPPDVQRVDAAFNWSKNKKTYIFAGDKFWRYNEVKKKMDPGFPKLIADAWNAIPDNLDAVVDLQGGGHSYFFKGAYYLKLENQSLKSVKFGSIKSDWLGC
# Sequence of Matrix metalloproteinase-9 (P14780 whole entry): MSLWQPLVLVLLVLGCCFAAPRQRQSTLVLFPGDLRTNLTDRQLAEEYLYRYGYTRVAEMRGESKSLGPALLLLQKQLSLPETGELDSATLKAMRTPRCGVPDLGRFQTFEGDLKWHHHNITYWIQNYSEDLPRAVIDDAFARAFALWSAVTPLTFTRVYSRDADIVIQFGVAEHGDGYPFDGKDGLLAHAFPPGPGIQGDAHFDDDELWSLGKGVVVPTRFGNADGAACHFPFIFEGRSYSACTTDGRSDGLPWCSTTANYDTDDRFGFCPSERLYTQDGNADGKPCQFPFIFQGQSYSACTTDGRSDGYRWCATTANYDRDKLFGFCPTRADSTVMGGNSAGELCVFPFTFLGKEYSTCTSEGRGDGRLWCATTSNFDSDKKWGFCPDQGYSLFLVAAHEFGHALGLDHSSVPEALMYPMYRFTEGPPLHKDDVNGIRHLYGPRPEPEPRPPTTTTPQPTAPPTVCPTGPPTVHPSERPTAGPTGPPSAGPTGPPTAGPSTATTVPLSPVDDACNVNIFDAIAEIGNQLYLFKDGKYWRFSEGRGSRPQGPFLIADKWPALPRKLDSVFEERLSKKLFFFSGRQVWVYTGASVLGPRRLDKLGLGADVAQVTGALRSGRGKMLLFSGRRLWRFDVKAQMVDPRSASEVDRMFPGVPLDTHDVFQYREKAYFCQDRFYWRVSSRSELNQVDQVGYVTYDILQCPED
# Sequence of Stromelysin-1 (P08254 whole entry): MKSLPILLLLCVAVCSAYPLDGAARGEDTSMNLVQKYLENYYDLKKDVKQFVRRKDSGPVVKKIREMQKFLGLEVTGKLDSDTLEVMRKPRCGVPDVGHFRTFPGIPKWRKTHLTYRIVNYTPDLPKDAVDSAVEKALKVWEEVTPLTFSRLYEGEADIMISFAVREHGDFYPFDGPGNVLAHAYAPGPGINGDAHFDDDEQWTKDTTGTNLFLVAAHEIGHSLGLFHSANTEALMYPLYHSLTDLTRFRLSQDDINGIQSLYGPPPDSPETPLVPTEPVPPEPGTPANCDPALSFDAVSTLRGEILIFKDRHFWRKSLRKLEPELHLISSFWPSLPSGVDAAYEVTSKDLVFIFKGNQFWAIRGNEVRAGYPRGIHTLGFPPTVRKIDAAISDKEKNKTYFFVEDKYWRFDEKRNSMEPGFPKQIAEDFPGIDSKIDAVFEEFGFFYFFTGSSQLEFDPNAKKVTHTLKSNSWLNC
smiles,measurement,setting,value
COc1ccc2c(c1)C(=O)N(C[C@@]1(C#Cc3cccnc3)NC(=O)NC1=O)C2,IC50,[1],22 nM
same,Activity,Blood,220 nM
same,IC50,Matrilysin,> 40000 nM
same,IC50,[2],431 nM
same,clearance,[3],317 mL/min/kg
same,Tmax,[4],6 min
same,AUC,[5],1.3 µM·h
same,IC50,Stromelysin-1,5800 nM
same,Tmax,[6],1.2 h
same,bioavailability,[7],9%
same,AUC,[8],7.3 µM·h
same,Tmax,[9],2.2 h
same,Ki,[10],0.62 nM
same,half-life,[11],0.9 h
same,bioavailability,[12],23%
same,IC50,Collagenase 3,2920 nM
same,AUC,[13],3.8 µM·h
same,AUC,[14],1.1 µM·h
same,IC50,Interstitial collagenase,5200 nM
same,bioavailability,[15],15%
same,AUC,[16],2.6 µM·h
same,AUC,[17],4 µM·h
same,clearance,[18],317 mL/min/kg
same,half-life,[19],2.4 h
same,IC50,[20],1010 nM
same,half-life,[21],2.2 h
same,clearance,[22],217 mL/min/kg
COc1ccc2c(c1)C(=O)N(C[C@@]1(C#Cc3cnc4[nH]cnc4c3)NC(=O)NC1=O)C2,Activity,Blood,193 nM
same,Ki,[10],0.92 nM
CCN1CCN(Cc2ccc(C#C[C@]3(CN4Cc5ccc(OC)cc5C4=O)NC(=O)NC3=O)cc2)CC1,Activity,Blood,239 nM
same,Ki,[10],0.29 nM
COc1ccc2c(c1)C(=O)N(C[C@@]1(C#Cc3ccc(CC4CCN(C)CC4)nc3)NC(=O)NC1=O)C2,Activity,Blood,195 nM
same,Ki,[10],0.47 nM
COc1ccc2c(c1)C(=O)N(C[C@@]1(C#Cc3ccc(/C=N/O)cc3)NC(=O)NC1=O)C2,Activity,Blood,167 nM
same,Ki,[10],0.16 nM
CCN1CCN(/C(=N\O)c2ccc(C#C[C@]3(CN4Cc5ccc(OC)cc5C4=O)NC(=O)NC3=O)cc2)CC1,Activity,Blood,20 nM
same,Ki,[10],0.16 nM
CCN1CCN(/C(=N\O)c2ccc(C#C[C@]3(CN4Cc5ccc(OC)cc5C4=O)NC(=O)NC3=O)cn2)CC1,Activity,Blood,87 nM
same,Ki,[10],0.18 nM
COc1ccc2c(c1)C(=O)N(C[C@@]1(C#Cc3ccccc3)NC(=O)NC1=O)C2,Activity,Blood,784 nM
same,Ki,[10],0.14 nM
COc1ccc2c(c1)C(=O)N(C[C@@]1(C#Cc3ccc(/C(=N/O)N4CCN(C)CC4)cc3)NC(=O)NC1=O)C2,Activity,Blood,33 nM
same,Ki,[10],0.22 nM
COc1ccc2c(c1)C(=O)N(C[C@@]1(C#Cc3ccc(-c4ncccc4O)cc3)NC(=O)NC1=O)C2,Activity,Blood,117 nM
same,Ki,[10],0.07 nM
COc1ccc2c(c1)C(=O)N(C[C@@]1(C#Cc3ccc(F)cc3)NC(=O)NC1=O)C2,Activity,Blood,1675 nM
same,Ki,[10],0.26 nM
COc1ccc2c(c1)C(=O)N(C[C@@]1(C#Cc3cccc(F)c3)NC(=O)NC1=O)C2,Activity,Blood,873 nM
same,Ki,[10],0.2 nM
COc1ccc2c(c1)C(=O)N(C[C@@]1(C#Cc3ccccc3F)NC(=O)NC1=O)C2,Activity,Blood,617 nM
same,Ki,[10],0.13 nM
COc1ccc(C#C[C@]2(CN3Cc4ccc(OC)cc4C3=O)NC(=O)NC2=O)cc1,Activity,Blood,1332 nM
same,Ki,[10],0.41 nM
COc1ccc2c(c1)C(=O)N(C[C@@]1(C#Cc3cccc(C(C)C)c3)NC(=O)NC1=O)C2,Activity,Blood,19000 nM
same,Ki,[10],0.5 nM
COc1ccc2c(c1)C(=O)N(C[C@@]1(C#Cc3cccc(C)c3)NC(=O)NC1=O)C2,Activity,Blood,5148 nM
same,Ki,[10],0.72 nM
COc1ccc2c(c1)C(=O)N(C[C@@]1(C#Cc3ccccc3C)NC(=O)NC1=O)C2,Activity,Blood,3142 nM
same,Ki,[10],2 nM
COc1ccc2c(c1)C(=O)N(C[C@@]1(C#Cc3cccc(C#N)c3)NC(=O)NC1=O)C2,Activity,Blood,273 nM
same,Ki,[10],0.06 nM
COc1ccc2c(c1)C(=O)N(C[C@@]1(C#Cc3cccc(C(N)=O)c3)NC(=O)NC1=O)C2,Ki,[10],0.85 nM
COc1ccc2c(c1)C(=O)N(C[C@@]1(C#Cc3ccc(C(N)=O)cc3)NC(=O)NC1=O)C2,Activity,Blood,165 nM
same,Ki,[10],0.56 nM
COc1ccc2c(c1)C(=O)N(C[C@@]1(C#Cc3ccccc3C(N)=O)NC(=O)NC1=O)C2,Activity,Blood,5311 nM
same,Ki,[10],2.78 nM
COc1ccc2c(c1)C(=O)N(C[C@@]1(C#Cc3ccc(C(=O)NC4CC4)cc3)NC(=O)NC1=O)C2,Activity,Blood,487 nM
same,Ki,[10],2.55 nM
COc1ccc2c(c1)C(=O)N(C[C@@]1(C#Cc3ccc(C(C)=O)cc3)NC(=O)NC1=O)C2,Activity,Blood,352 nM
same,Ki,[10],0.5 nM
COc1ccc2c(c1)C(=O)N(C[C@@]1(C#Cc3ccc([C@H](C)N)cc3)NC(=O)NC1=O)C2,Activity,Blood,621 nM
same,Ki,[10],2.35 nM
COc1ccc2c(c1)C(=O)N(C[C@@]1(C#Cc3ccc4[nH]ccc4c3)NC(=O)NC1=O)C2,Activity,Blood,751 nM
same,Ki,[10],0.17 nM
COc1ccc2c(c1)C(=O)N(C[C@@]1(C#Cc3ccc4cc[nH]c4c3)NC(=O)NC1=O)C2,Activity,Blood,2965 nM
same,Ki,[10],0.19 nM
COc1ccc2c(c1)C(=O)N(C[C@@]1(C#Cc3ccc4cnn(C)c4c3)NC(=O)NC1=O)C2,Activity,Blood,10400 nM
same,Ki,[10],0.52 nM
COc1ccc2c(c1)C(=O)N(C[C@@]1(C#Cc3ccc4[nH]cnc4c3)NC(=O)NC1=O)C2,Activity,Blood,211 nM
same,Ki,[10],0.6 nM
COc1ccc2c(c1)C(=O)N(C[C@@]1(C#Cc3ccc4[nH]c(=O)[nH]c4c3)NC(=O)NC1=O)C2,Activity,Blood,240 nM
same,Ki,[10],0.53 nM
CCN1CCN(c2ccc(O)c(-c3ccc(C#C[C@]4(CN5Cc6ccc(OC)cc6C5=O)NC(=O)NC4=O)cc3F)n2)CC1,Activity,Blood,40 nM
same,Ki,[10],0.1 nM
